Experimental data: publication PMC10155261 (European journal of medicinal chemistry, 2022)
Where two headings read alike, the source gives them in different places.

Legend:
[1] = tested on: CFA-induced nociceptive hypersensitivity in rats; test: CFA-induced inflammatory pain model, von Frey mechanical nociception; assay type: in vivo, Sprague-Dawley rats; details: i.p.; for duration of effect in CFA model: 65 and 66 at 17.8 mg/kg, 2 at 32 mg/kg
[2] = tested on: CCI-induced mechanical allodynia in rats; test: Chronic constriction injury; assay type: in vivo, Sprague-Dawley rats; details: i.p., 32 mg/kg
LPA5 [3] = details: cAMP assay ref 31; cited from earlier work
hLPA5 [4] = biological target: T1, hLPA5 (Homo sapiens, UniProt Q9H1C0); test: LPA5 calcium mobilization assay; assay type: cell-based; details: for fold less potent than 2: in both calcium mobilization and cAMP assays; for IC50, nM: RH7777-hLPA5 cells, against EC80 (30 nM) of hexadecyl LPA 16:0, mean ± SEM
T1 sequence (Q9H1C0 whole entry): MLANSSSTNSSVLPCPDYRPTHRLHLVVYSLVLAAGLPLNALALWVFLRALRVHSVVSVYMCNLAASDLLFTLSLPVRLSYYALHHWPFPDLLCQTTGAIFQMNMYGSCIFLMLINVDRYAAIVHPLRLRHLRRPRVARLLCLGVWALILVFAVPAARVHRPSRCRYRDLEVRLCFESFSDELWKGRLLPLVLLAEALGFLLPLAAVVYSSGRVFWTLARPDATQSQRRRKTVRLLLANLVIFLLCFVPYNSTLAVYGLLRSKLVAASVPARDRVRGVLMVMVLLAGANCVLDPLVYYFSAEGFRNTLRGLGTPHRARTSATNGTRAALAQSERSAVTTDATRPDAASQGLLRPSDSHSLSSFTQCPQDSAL
In short: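 RH7777-hLPA5 cells were plated on poly-D-lysine at 20,000 cells/well in 0.2% FBS medium for 18–20 h at 37 °C. They were loaded 45 min with Calcium 5 dye in HBSS, 20 mM HEPES and 2.5 mM probenecid, pH 7.4. Eight test-compound concentrations were pre-incubated for 15 min at 37 °C, then hexadecyl LPA 16:0 EC80 (30 nM) was added at 10 s. Fluorescence (485/525 nm) was read every 1 s for 90 s. IC50 came from a three-parameter logistic fit of RFU. Duplicate determinations; two or at least three independent experiments.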

LPA5 [5] = details: SAR study of Kawamoto et al. ref 32; cited from earlier work
hLPA5 [6] = biological target: T1, hLPA5; test: LPA5 TR-FRET Lance Ultra cAMP assay; assay type: cell-based; details: for fold less potent than 2: cAMP assay
LPA1–LPA4 receptors = test: LPA1–LPA3 calcium mobilization; assay type: cell-based; details: 10 μM in Ca2+ for LPA1–LPA3 and cAMP for LPA4
In short: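 Selectivity was tested with test compound at 10 μM. LPA1–LPA3 calcium mobilization was run externally in CHO cells over-expressing each receptor, under the provider's protocols. LPA4 was a TR-FRET cAMP assay in LPA4-overexpressing CHO cells, following the LPA5 cAMP method but against 250 nM hexadecyl LPA 16:0 (EC80).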

[7] = tested on: >50 GPCRs (NIMH Psychoactive Drug Screening Program panel); test: NIMH PDSP radioligand binding panel; details: < 50% inhibition at 10 μM or pKi ≤ 6
[8] = Metabolic stability in rat liver microsomes; assay type: in vitro ADME; details: pH 7.4
In short: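 Rat liver microsomes (0.5 mg/mL protein) were used in 100 mM potassium phosphate, pH 7.4, at 37 °C, with NADPH at 1 mM final. Samples were taken at 0, 5, 15, 30 and 45 min and quenched 1:1 in cold acetonitrile containing labetalol and glyburide. Parent was measured by LC-MS/MS, and half-life and in vitro clearance were calculated. Two independent experiments in duplicate.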

[9] = Bidirectional MDCK-MDR1 permeability; assay type: in vitro ADME; details: dog, MDCK-MDR1, pH 7.4, Papp (B-to-A), MDCK-MDR1 Transwell, 10 μM
In short: (§1)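 MDCK-mdr1 cells (passage 5) were grown on polycarbonate Transwell supports for 3 days and rinsed with warm HBSS. They were pre-incubated 30 min at 37 °C in HBSS with 10 mM HEPES and 0.25% BSA, pH 7.4, then TEER was measured. Test compound at 10 μM went to the apical donor (A-to-B) or basolateral donor (B-to-A) side, at 37 °C with light agitation. Receiver was sampled at 30, 60 and 90 min and analysed by LC-MS/MS. Papp came from dQ/dt, area 1.12 cm2 and initial donor concentration. Atenolol and propranolol were references.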

MDCK-mdr1 cells = test: Bidirectional MDCK-MDR1 permeability; assay type: in vitro ADME; details: MDCK-MDR1 Transwell, 10 μM
In short: as §1

P-glycoprotein (MDR1) = test: Bidirectional MDCK-MDR1 permeability; assay type: in vitro ADME; details: dog, MDCK-MDR1, pH 7.4
In short: as §1

LPA5 [10] = details: read-out: IC50, binding to [^3H]LPA; literature value ref 8; cited from earlier work

COc1cc2c(C(=O)N3CCCCC3)cn(-c3noc4ccc(C)cc34)c(=O)c2cc1OC [Compound 2, 6,7-Dimethoxy-2-(5-methylbenzo[d]isoxazol-3-yl)-4-(piperidine-1-carbonyl)isoquinolin-1(2H)-o-ne, reference compound]
effect on CFA-induced nociceptive hypersensitivity ([1]; 32 mg/kg): did not fully reverse the nociceptive hypersensitivity | duration of effect in CFA model [1]: ~ 2 h | antinociceptive effect in CCI model [2]: full antinociceptive effects | IC50 (LPA5 [3]): 38 nM

CCN1CCc2ccc(-n3cc(C(=O)N4CCC(F)CC4)c4cc(OC)c(OC)cc4c3=O)cc21 [Compound 3, 2-(1-Ethylindolin-6-yl)-4-(4-fluoropiperidine-1-carbonyl)-6,7-dimethoxyisoquinolin-1(2H)-one, reference compound]
fold less potent than 2 (hLPA5 [4]): 2–3 fold | IC50 (LPA5 [5]): 120 nM

COc1cc2c(C(=O)N(C)C)cn(-c3cccc(N(C)C)c3)c(=O)c2cc1OC [Compound 10, 2-(3-(Dimethylamino)phenyl)-6,7-dimethoxy-N,N-dimethyl-1-oxo-1,2-dihydroisoquinoline-4-car-boxamide]
IC50, nM (hLPA5 [4]): inactive

COc1cc2c(C(=O)N(C)Cc3ccncc3)cn(-c3cccc(N(C)C)c3)c(=O)c2cc1OC [Compound 11, 2-(3-(Dimethylamino)phenyl)-6,7-dimethoxy-N-methyl-1-oxo-N-(pyridin-4-ylmethyl)-1,2-dihydr-oisoquinoline-4-carboxamide]
IC50, nM (hLPA5 [4]): inactive

COc1cc2c(C(=O)N3CCC3)cn(-c3cccc(N(C)C)c3)c(=O)c2cc1OC [Compound 13, 4-(Azetidine-1-carbonyl)-2-(3-(dimethylamino)phenyl)-6,7-dimethoxyisoquinolin-1(2H)-one]
IC50, nM (hLPA5 [4]): inactive

COc1cc2c(C(=O)N3CCCC3)cn(-c3cccc(N(C)C)c3)c(=O)c2cc1OC [Compound 14, 2-(3-(Dimethylamino)phenyl)-6,7-dimethoxy-4-(pyrrolidine-1-carbonyl)isoquinolin-1(2H)-one]
IC50, nM (hLPA5 [4]): inactive

COc1cc2c(C(=O)N3CCC(F)CC3)cn(-c3cccc(N(C)C)c3)c(=O)c2cc1OC [Compound 23, 2-(3-(Dimethylamino)phenyl)-4-(4-fluoropiperidine-1-carbonyl)-6,7-dimethoxyisoquinolin-1(2H-)-one]
fold less potent than 2 (hLPA5 [6]): 4 – 10 fold

COc1cc2c(C(=O)N3CCC(C#N)CC3)cn(-c3cccc(N(C)C)c3)c(=O)c2cc1OC [Compound 24, 1-(2-(3-(Dimethylamino)phenyl)-6,7-dimethoxy-1-oxo-1,2-dihydroisoquinoline-4-carbonyl)piper-idine-4-carbonitrile]
IC50 (hLPA5 [6]): 2100 ± 300 nM | fold less potent than 2 (hLPA5 [6]): 4 – 10 fold

C#CC1CCN(C(=O)c2cn(-c3cccc(N(C)C)c3)c(=O)c3cc(OC)c(OC)cc23)CC1 [Compound 26, 2-(3-(Dimethylamino)phenyl)-4-(4-ethynylpiperidine-1-carbonyl)-6,7-dimethoxyisoquinolin-1(2-H)-one]
fold more potent than the unsubstituted piperidine 15 (hLPA5 [4]; calcium assay): ~ 2 fold | IC50 (hLPA5 [6]): 890 ± 100 nM | fold less potent than 2 (hLPA5 [6]): 4 – 10 fold

CN(C)c1cccc(-n2cc(C(=O)N3CCC(F)CC3)c3ccccc3c2=O)c1 [Compound 34, 2-(3-(Dimethylamino)phenyl)-4-(4-fluoropiperidine-1-carbonyl)isoquinolin-1(2H)-one]
IC50, nM (hLPA5 [4]): total loss of potency

COc1cc2c(=O)n(-c3cccc(N(C)C)c3)cc(C(=O)N3CCC(F)CC3)c2cc1OCc1cccc2ccccc12 [Compound 44, 2-(3-(Dimethylamino)phenyl)-4-(4-fluoropiperidine-1-carbonyl)-7-methoxy-6-(naphthalen-1-ylm-ethoxy)isoquinolin-1(2H)-one]
IC50, nM (hLPA5 [4]): total loss of activity

COc1cc2c(=O)n(-c3cccc(N(C)C)c3)cc(C(=O)N3CCC(F)CC3)c2cc1OCc1ccccn1 [Compound 45, 2-(3-(Dimethylamino)phenyl)-4-(4-fluoropiperidine-1-carbonyl)-7-methoxy-6-(pyridin-2-ylmeth-oxy)isoquinolin-1(2H)-one]
IC50, nM (hLPA5 [4]): total loss of activity

COc1cc2c(C(=O)N3CCCCC3)cn(-c3cccc(C(N)=O)c3)c(=O)c2cc1OC [Compound 50, 3-(6,7-Dimethoxy-1-oxo-4-(piperidine-1-carbonyl)isoquinolin-2(1H)-yl)benzamide]
IC50, nM (hLPA5 [4]): completely inactive

COc1cc2c(C(=O)N3CCCCC3)cn(-c3cccc(C(=O)N(C)C)c3)c(=O)c2cc1OC [Compound 51, 3-(6,7-Dimethoxy-1-oxo-4-(piperidine-1-carbonyl)isoquinolin-2(1H)-yl)-N,N-dimethylbenzamide]
IC50, nM (hLPA5 [4]): completely inactive

COc1cc2c(C(=O)N3CCCCC3)cn(-c3ccc4occ(C)c4c3)c(=O)c2cc1OC [Compound 56, 6,7-Dimethoxy-2-(3-methylbenzofuran-5-yl)-4-(piperidine-1-carbonyl)isoquinolin-1(2H)-one]
potency difference between cAMP and calcium mobilization assays (hLPA5 [6]): 3.9 fold

COc1cc2c(C(=O)N3CCCCC3)cn(-c3ccc4ccn(C)c4c3)c(=O)c2cc1OC [Compound 58, 6,7-Dimethoxy-2-(1-methyl-1H-indol-6-yl)-4-(piperidine-1-carbonyl)isoquinolin-1(2H)-one]
potency difference between cAMP and calcium mobilization assays (hLPA5 [6]): 7.2 fold

COc1cc2c(C(=O)N3CCC(F)CC3)cn(-c3ccc4occ(C)c4c3)c(=O)c2cc1OC [Compound 64, 4-(4-Fluoropiperidine-1-carbonyl)-6,7-dimethoxy-2-(3-methylbenzofuran-5-yl)isoquinolin-1(2H)-one]
fold less potent than 3 and 66 (hLPA5 [4]; calcium assay): ~ 4 fold

COc1cc2c(C(=O)N3CCC(F)CC3)cn(-c3ccc4scc(C)c4c3)c(=O)c2cc1OC [Compound 65, 4-(4-Fluoropiperidine-1-carbonyl)-6,7-dimethoxy-2-(3-methylbenzo[b]thiophen-5-yl)isoquinolin-1(2H)-one]
fold less potent than 2 (hLPA5 [4]): 1.5–2 fold | potency difference between cAMP and calcium mobilization assays (hLPA5 [6]): 4.9 fold | LPA1–LPA4 inhibition (LPA1–LPA4 receptors): <50% | affinity for panel receptors [7]: no significant affinity for most of the receptors | CLint scaled at 0.75 h [8]: 48.4 mL/min/kg | Papp B→A at 90 min, 10 μM [9]: 31.1 ×10⁻⁶ cm/s | Papp (B-to-A) (MDCK-mdr1 cells): 30.4 10^−6 cm/s | efflux ratio at 90 min, 10 μM (P-glycoprotein (MDR1)): < 2.5 | effect on CFA-induced nociceptive hypersensitivity ([1]; 17.8 mg/kg): markedly alleviated nociceptive hypersensitivity | duration of effect in CFA model [1]: ~ 5 h

CCCCCCCCCCCCCCCCOC[C@@H](O)COP(=O)(O)O [hexadecyl LPA 16:0, reference compound]
potency difference between cAMP and calcium mobilization assays (hLPA5 [6]): about 6 fold | IC50 (LPA5 [10]): 7.5 nM
